NR2E3 ag-1: activates human NR2E3 receptor | inhibition of corepressor binding, % at 3.98 µM | Q9Y5X4 | 360,000 compounds, 0.35% hits | AID 602229 | CHO-S Gal4-NCOR/VP16-NR2E3 two-hybrid, luciferase;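 active = inhibition above the mean of all tested compounds plus 3 SD, cut at about 70% in these data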;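 also: 0% = DMSO with NR2E3 transfected cells and 100% = cells lacking NR2E3 construct; higher means lower luciferase signal from less NR2E3 corepressor binding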
Target sequence (Q9Y5X4 whole entry, looked up, the tested form may be a part): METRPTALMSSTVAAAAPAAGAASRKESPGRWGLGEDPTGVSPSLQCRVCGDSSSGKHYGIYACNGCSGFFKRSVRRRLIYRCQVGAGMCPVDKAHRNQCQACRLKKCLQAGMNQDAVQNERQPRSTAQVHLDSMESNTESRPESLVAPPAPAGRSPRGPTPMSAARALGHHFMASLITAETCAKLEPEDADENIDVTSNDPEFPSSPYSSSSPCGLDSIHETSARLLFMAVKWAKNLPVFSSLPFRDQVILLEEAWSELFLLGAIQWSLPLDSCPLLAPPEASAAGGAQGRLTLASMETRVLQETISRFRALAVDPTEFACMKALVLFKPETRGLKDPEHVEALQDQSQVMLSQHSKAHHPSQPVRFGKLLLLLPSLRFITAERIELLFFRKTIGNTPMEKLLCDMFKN
NR1D1 modulator: Rev-erb alpha (human) modulation; P20393; Rev-erbα–FITC-DNA binding, fluorescence polarization, 90 min; activity, % at 10 µM; 370,000 compounds, 0.79% hits;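 active = activity above about 14%, limit read from the data; passing the limit was not always enough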;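 also: 0% = DMSO wells with 35 nM protein and 100% = DMSO wells with 750 nM protein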
MC4R barr agon: agonists of human melanocortin 4 receptor (MC4R) beta-arrestin | P32245 | U2OS MC4R beta-arrestin complementation, luminescence; percent of melanotan II response, DMSO zero | activation, % at 8.9 µM | 360,000 compounds, 0.98% hits;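 active = activation above a per-plate cutoff, the mean activation of sample wells on that plate plus 3 SD, cut at about 8% in these data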
Target sequence (P32245 whole entry, looked up): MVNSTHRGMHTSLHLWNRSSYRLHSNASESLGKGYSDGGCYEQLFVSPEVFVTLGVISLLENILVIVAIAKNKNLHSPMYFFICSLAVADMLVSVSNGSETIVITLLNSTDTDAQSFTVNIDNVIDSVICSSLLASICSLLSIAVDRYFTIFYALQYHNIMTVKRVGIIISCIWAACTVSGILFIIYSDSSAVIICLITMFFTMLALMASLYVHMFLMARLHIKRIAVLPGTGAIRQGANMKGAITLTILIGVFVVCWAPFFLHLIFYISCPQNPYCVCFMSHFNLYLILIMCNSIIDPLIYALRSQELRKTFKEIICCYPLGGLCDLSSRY
PG9 binder: small molecules binding HIV-1 gp120 antibody PG9; inhibition, % at 6.7 µM; TR-FRET gp120-PG9 antibody binding; AID 624416; 360,000 compounds, 0.43% hits; in the data active = inhibition above about 8.5%
NR2E3 ag-2: activates human photoreceptor nuclear receptor NR2E3. Q9Y5X4. GST-NR2E3/biotin-RetCOR TR-FRET, 1536-well. inhibition of corepressor binding, % at 4.78 µM. 320,000 compounds, 0.12% hits. AID 2300;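 active = percent inhibition above the cutoff of mean plus 3 SD of all tested compounds, set per screening campaign, cut at about 20% in these data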;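 also: 0% = DMSO wells and 100% = biotin wells as full block of FRET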
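Material: NR2E3–RetCOR corepressor complex / Amount: 1.35 nM GST-NR2E3 / Medium: Tris pH 7.5 / Compound: single nominal compound dose of 4.8 µM / Incubation: 5 h at 4 °C / Technique: TR-FRET, Eu(K)-anti-GST donor, streptavidin-D2 acceptor, ex 340, em 617/671 nm / Read-out basis: percent loss of FRET ratio relative to control wells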
MC4R antag cAMP: blocks human MC4R cAMP signaling. P32245. MC4R-expressing cells, MTII-stimulated cAMP, LANCE TR-FRET. inhibition, % at 6.5 µM. 360,000 compounds, 0.48% hits;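 active = inhibition above its plate's cutoff, the mean of tested wells on that plate plus 3 SD, cut at about 29% in these data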;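 also: 0% = Melanotan II alone and 100% = Melanotan II plus saturating MCL0020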
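Assay system: U2OS-MC4R stable cell line; Also added: Melanotan II; Technique: Eu-cAMP/anti-cAMP TR-FRET, emission 671 nm; Times: 30-min compound, 1-h challenge, 1-h detection, room temperature.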
cAMP nonselect: counter-screen for MC4R antagonists: nonselective cAMP signaling inhibitors; shares compounds with MC4R antag cAMP; parental U2OS, forskolin cAMP, LANCE TR-FRET; inhibition, % at 6.5 µM; 1,600 compounds, 26% hits; AID 602193;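 active = mean inhibition over triplicates above the low-control well mean plus 3 SD, set per campaign, cut at about 13% in these data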;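 also: signal is single emission at 671 nm which falls as cellular cAMP rises; 0% = forskolin-stimulated wells and 100% = buffer without forskolin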
MC4R cAMP antag: human MC4R cAMP antagonism confirmation; shares compounds with MC4R antag cAMP; MC4R-expressing cells, MTII-stimulated cAMP, TR-FRET; inhibition, % at 6.5 µM; 1,600 compounds, 27% hits; in the data active = inhibition above about 29%;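 also: 0% = agonist stimulated wells alone and 100% = agonist stimulated wells plus saturating reference antagonist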
An asterisk follows results filed as active. This is a sample that favours compounds with a hit; in the whole collection about 2.7% have one here.

For CCOC(=O)c1c(NC(=O)C[n+]2ccc(N(C)C)cc2)sc(C)c1C the results were NR2E3 ag-1 -0.3, NR1D1 modulator 6.2, MC4R barr agon -1.4, PG9 binder -3.0, NR2E3 ag-2 1.3, MC4R antag cAMP 29.6*, cAMP nonselect 0.9 and MC4R cAMP antag -2.1.
CC(=O)Nc1ccc(-c2csc(NC(=O)C3CC(=O)N(c4ccc5c(c4)OCCO5)C3)n2)cc1 (centres undefined) was read as NR2E3 ag-1 -14.3, NR1D1 modulator 6.4, MC4R barr agon 1.0, PG9 binder -0.5, NR2E3 ag-2 2.2, MC4R antag cAMP 34.6*, cAMP nonselect 2.1 and MC4R cAMP antag 0.8.
`Cc1ccc2c(c1)c1c3n2CCN(C(=O)CCl)C3CCC1` (centres undefined) gave NR2E3 ag-1 0.2, NR1D1 modulator 2.2, MC4R barr agon 0.7, PG9 binder -5.7, NR2E3 ag-2 3.9, MC4R antag cAMP 38.4*, cAMP nonselect 5.4 and MC4R cAMP antag 29.0*.
`O=C(c1ccc(S(=O)(=O)N2CCCCC2)cc1)N(c1ccccn1)C1CCCCC1` gave NR2E3 ag-1 -8.5, NR1D1 modulator 5.1, MC4R barr agon -0.4, PG9 binder -0.2, NR2E3 ag-2 -1.6, MC4R antag cAMP 31.9*, cAMP nonselect -6.4 and MC4R cAMP antag -1.9.
For CCN(C(=O)CSc1n[nH]c(-c2cccs2)n1)C1CCS(=O)(=O)C1 (centres undefined) the results were NR2E3 ag-1 8.1, NR1D1 modulator -5.9, MC4R barr agon -0.8, PG9 binder 0.6, NR2E3 ag-2 3.8, MC4R antag cAMP 29.9*, cAMP nonselect -3.6 and MC4R cAMP antag -2.7.
O=C(Nc1nccs1)C1CCN(S(=O)(=O)c2cnc[nH]2)CC1 was read as NR2E3 ag-1 0.8, NR1D1 modulator -4.8, MC4R barr agon -1.3, PG9 binder -0.2, NR2E3 ag-2 5.3 and MC4R antag cAMP 3.1.
`Clc1ccc(-c2csc(N/N=C/c3ccco3)n2)cc1` gave NR2E3 ag-1 6.3, NR1D1 modulator -2.5, MC4R barr agon -1.6, PG9 binder -1.7, NR2E3 ag-2 0.7 and MC4R antag cAMP 8.4.
CNC(=S)Nn1cnc2ccccc21 was read as NR2E3 ag-1 -0.2, NR1D1 modulator 4.7, MC4R barr agon 2.1, PG9 binder -0.6, NR2E3 ag-2 1.4 and MC4R antag cAMP 0.2.
`Cc1cc(NC(=O)CSc2nnc(C3COc4ccccc4O3)n2C)no1` (centres undefined) gave NR2E3 ag-1 -12.6, NR1D1 modulator -3.3, MC4R barr agon -0.1, PG9 binder -1.6, NR2E3 ag-2 4.6 and MC4R antag cAMP 0.5.
Screening COc1ccccc1C(=O)NCCC(=O)NCC(c1ccc(F)cc1)N1CCOCC1 (centres undefined) returned NR2E3 ag-1 -14.1, NR1D1 modulator -2.6, MC4R barr agon -3.6, PG9 binder -1.4, NR2E3 ag-2 4.3 and MC4R antag cAMP 11.7.
Screening Cc1ccc(NC(=O)CSc2nnc(CNC(=O)c3cccs3)o2)cc1 returned NR2E3 ag-1 0.4, NR1D1 modulator 3.1, MC4R barr agon 0.8, PG9 binder -3.2, NR2E3 ag-2 0.7, MC4R antag cAMP 30.8*, cAMP nonselect 0.0 and MC4R cAMP antag -3.6.
Screening O=S(=O)(NCc1cn2ccsc2n1)c1cccs1 returned NR2E3 ag-1 -6.3, NR1D1 modulator -2.1, MC4R barr agon -1.1, PG9 binder 0.2, NR2E3 ag-2 -0.2 and MC4R antag cAMP 12.9.
For CCN1CCN(C(=O)c2cc(S(=O)(=O)Nc3ccc(S(C)(=O)=O)cc3)ccc2Cl)CC1 the results were NR2E3 ag-1 -1.7, NR1D1 modulator -0.2, MC4R barr agon 1.9, PG9 binder 1.1, NR2E3 ag-2 1.9, MC4R antag cAMP 30.4*, cAMP nonselect -10.5 and MC4R cAMP antag -27.4.
Screening Cc1ccc(C)c2nc(SCC(=O)Nc3ccc4c(c3)OCO4)c(C#N)cc12 returned NR2E3 ag-1 -23.4, NR1D1 modulator -0.6, MC4R barr agon -1.2, PG9 binder -1.6, NR2E3 ag-2 -1.3 and MC4R antag cAMP 13.5.
`O=C(NC(=S)Nc1cc(S(=O)(=O)N2CCOCC2)ccc1N1CCOCC1)c1ccco1` gave NR2E3 ag-1 -6.2, NR1D1 modulator 5.6, MC4R barr agon -3.7, PG9 binder -3.0, NR2E3 ag-2 3.1, MC4R antag cAMP 36.6*, cAMP nonselect 1.3 and MC4R cAMP antag -7.4.
Screening O=C(COC(=O)CNC(=O)c1cccc(F)c1)NCCC1=CCCCC1 returned NR2E3 ag-1 -16.1, NR1D1 modulator 2.3, MC4R barr agon -0.6, PG9 binder 0.5, NR2E3 ag-2 -2.9, MC4R antag cAMP 28.5*, cAMP nonselect 18.3* and MC4R cAMP antag 40.4*.
COC(=O)C1=C(C(=O)OC)SC2(S1)C(C(=O)OC)=C(C(=O)OC)SC1=C2c2cc(C)cc(C)c2NC1(C)C was read as NR2E3 ag-1 -12.6, NR1D1 modulator 2.2, MC4R barr agon -1.6, PG9 binder -1.0, NR2E3 ag-2 -1.4, MC4R antag cAMP 53.5*, cAMP nonselect 15.0* and MC4R cAMP antag 39.9*.
`Cc1nc2ccc(NC(=O)c3ccc(Cl)c([N+](=O)[O-])c3)cc2s1` gave NR2E3 ag-1 -5.9, NR1D1 modulator -2.4, MC4R barr agon -0.5, PG9 binder -1.1, NR2E3 ag-2 -1.4, MC4R antag cAMP 29.8*, cAMP nonselect 10.4 and MC4R cAMP antag 19.8.
CCC(OC(=O)c1ccc(S(C)(=O)=O)c([N+](=O)[O-])c1)C(=O)NC1C2CC3CC(C2)CC1C3 (centres undefined) was read as NR2E3 ag-1 -18.9, NR1D1 modulator 6.7, MC4R barr agon -2.0, PG9 binder 0.8, MC4R antag cAMP 60.4*, cAMP nonselect -9.1 and MC4R cAMP antag 12.2.
Screening CC1CCN(S(=O)(=O)c2ccc([N+](=O)[O-])cc2)CC1 returned NR2E3 ag-1 -21.8, NR1D1 modulator -1.9, MC4R barr agon 0.2, PG9 binder -0.9, NR2E3 ag-2 -2.8 and MC4R antag cAMP -3.2.
For CC(=O)c1ccc(N2CCN(C(=O)c3cn(Cc4ccccc4)nc3-c3cccnc3)CC2)c(F)c1 the results were NR2E3 ag-1 -13.6, NR1D1 modulator 4.1, MC4R barr agon 0.2, PG9 binder -1.3, NR2E3 ag-2 1.9 and MC4R antag cAMP 16.5.
COc1ccc(NC(=S)N/N=C/c2cccn2Cc2ccc(F)cc2Cl)cc1 was read as NR2E3 ag-1 -13.2, NR1D1 modulator 6.3, MC4R barr agon 0.7, PG9 binder -1.1, NR2E3 ag-2 1.3 and MC4R antag cAMP 14.8.

Assay outcomes: PubChem BioAssay, several laboratories
